Data from ChEMBL document CHEMBL5053511, “Discovery of a Novel BCL-XL PROTAC Degrader with Enhanced BCL-2 Inhibition” (J Med Chem, 2021).
Each block holds one compound with its values, some of them ahead of it. Activity calls are given as the source filed them. The rule behind the calls is not given here.

Legend:
Platelet = test: Cytotoxicity against platelets in human PRP assessed as reduction in cell viability measured after 48 hrs by MTS assay; assay type: cell-based
Method in brief: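 Washed human platelets from PRP were kept in HEPES Tyrode's buffer with 1 µM PGE1 and 0.2 units/mL apyrase at 2×10^8/mL.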

[1] = molecular target: T1, von Hippel-Lindau disease tumor suppressor/Bcl-2-like protein 1 (Homo sapiens, UniProt Q07817+P40337); test: Protac activity at VHL/BCL-XL in human RS4-11 cells assessed as decrease in BCL-XL protein level by densitometric analysis; assay type: cell-based
Method in brief: (§1)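 MOLT-4 or RS4;11 cells were treated at a range of concentrations for 16 h. BCL-XL was immunoblotted with β-actin loading control, and band densitometry was normalised to β-actin. Mean ± SD of three independent experiments in triplicate.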
Target sequence in this assay (Q07817 whole entry): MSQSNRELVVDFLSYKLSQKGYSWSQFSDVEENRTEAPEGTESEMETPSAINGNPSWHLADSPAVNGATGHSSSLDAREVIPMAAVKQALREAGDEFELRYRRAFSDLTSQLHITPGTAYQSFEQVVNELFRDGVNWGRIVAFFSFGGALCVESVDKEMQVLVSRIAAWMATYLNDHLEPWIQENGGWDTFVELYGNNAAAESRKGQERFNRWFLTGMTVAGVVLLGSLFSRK
Target sequence in this assay (P40337 whole entry): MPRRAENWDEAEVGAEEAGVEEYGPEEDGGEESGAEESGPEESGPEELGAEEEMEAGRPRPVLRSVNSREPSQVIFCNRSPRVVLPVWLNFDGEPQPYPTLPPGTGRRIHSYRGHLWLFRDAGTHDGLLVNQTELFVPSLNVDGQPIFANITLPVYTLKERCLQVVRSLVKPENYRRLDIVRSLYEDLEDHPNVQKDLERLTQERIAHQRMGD

[2] = molecular target: T1, von Hippel-Lindau disease tumor suppressor/Bcl-2-like protein 1; test: Protac activity at VHL/BCL-XL in human MOLT-4 cells assessed as decrease in BCL-XL protein level by densitometric analysis; assay type: cell-based; method in brief: as §1
Target sequence in this assay (Q07817 whole entry): as the sequence (Q07817 whole entry) above
Target sequence in this assay (P40337 whole entry): as the sequence (P40337 whole entry) above

RS4-11 [3] = test: Cytotoxicity against human RS4-11 cells assessed as reduction in cell viability measured after 48 hrs by MTS assay; assay type: functional, cell-based; settings: RS4-11, 48 h
MOLT-4 = test: Cytotoxicity against human MOLT-4 cells assessed as reduction in cell viability measured after 48 hrs by MTS assay; assay type: functional, cell-based; settings: MOLT-4, 48 h
Bcl-2-like protein 1 = Bcl-2-like protein 1 (Homo sapiens, UniProt Q07817); test: Displacement of biotin-tagged LWAAQRYGRELRRMSDEFEGSFKGL from human BCL-XL expressed in Escherichia coli measured after 2 hrs by AlphaScreen assay
Sequence of Bcl-2-like protein 1 (Q07817 whole entry): as the sequence (Q07817 whole entry) above
Method in brief: (§2)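 AlphaScreen displacement, run with or without VCB. Anti-His acceptor beads were added for 1 h at room temperature, then streptavidin donor beads for 30 min in the dark. Ki was fitted by one-site competitive model from peptide concentration and measured Kd values; reported as mean ± SD of at least two experiments in triplicate.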

[4] = molecular target: Apoptosis regulator Bcl-2 (Homo sapiens, UniProt P10415); test: Displacement of biotin-tagged MRPEPATIAQELRRIGDEFNA from C-terminal His-tagged human BCL-2 (1` to 211 residues) expressed in Escherichia coli measured after 2 hrs by AlphaScreen assay; method in brief: as §2
Sequence of Apoptosis regulator Bcl-2 (P10415 whole entry, the tested form may be a part): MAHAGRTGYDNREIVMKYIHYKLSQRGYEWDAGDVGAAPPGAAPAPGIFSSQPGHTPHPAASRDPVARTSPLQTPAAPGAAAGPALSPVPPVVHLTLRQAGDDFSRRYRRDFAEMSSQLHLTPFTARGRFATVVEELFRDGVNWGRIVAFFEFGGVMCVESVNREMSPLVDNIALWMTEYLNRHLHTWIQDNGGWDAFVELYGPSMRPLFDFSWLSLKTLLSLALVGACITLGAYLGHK

[5] = (§3) Binding affinity to human BCL-XL expressed in Escherichia coli/recombinant human VHL (54 to end residues) fused to human N-terminal GST-tagged elongin-C/elongin -B/N-terminal His-tagged CUL2/Rbx1 expressed in baculovirus infected Sf21 insect cells measured after 2 hrs by AlphaScreen assay
Method in brief: as §2, with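 “VCB. Biotin-Bim (80 nM, for BCL-2) or biotin-Bad (16 nM, for BCL-XL) was combined with serially diluted compound and 6×His protein in 25 mM HEPES pH 7.5, 100 mM NaCl, 0.1% BSA, 0.005% Tween 20.” for “VCB.”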

[6] = (§4) Binding affinity to C-terminal His-tagged human BCL-2 (1 to 211 residues) expressed in Escherichia coli/recombinant human VHL (54 to end residues) fused to human N-terminal GST-tagged elongin-C/elongin -B/N-terminal His-tagged CUL2/Rbx1 expressed in baculovirus infected Sf21 insect cells measured after 2 hrs by AlphaScreen assay
Method in brief: as §2, with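 “VCB. Biotin-Bim (80 nM, for BCL-2) or biotin-Bad (16 nM, for BCL-XL) was combined with serially diluted compound and 6×His protein in 25 mM HEPES pH 7.5, 100 mM NaCl, 0.1% BSA, 0.005% Tween 20.” for “VCB.”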

[7] = as §3, with “cells assessed as ternary complex formation at up to 100000 nM” for “cells”, “30 mins” for “2 hrs”, “AlphaLISA” for “AlphaScreen”
Method in brief: (§5)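 Cell-free ternary complex AlphaLISA: 6×His-tagged BCL-XL, BCL-2 or MCL-1 (20 nM) mixed with serially diluted compound (4× dilution) and GST-VCB (20 nM) in 25 mM HEPES pH 7.5, 100 mM NaCl, 0.1% BSA, 0.005% Tween 20. After 30 min at room temperature, glutathione donor beads were added for 15 min, then anti-His acceptor beads for 45 min in the dark. Luminescence was plotted against log compound concentration.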

[8] = as §4, with “cells assessed as ternary complex formation at up to 100000 nM” for “cells”, “30 mins” for “2 hrs”, “AlphaLISA” for “AlphaScreen”; method in brief: as §5
[9] = molecular target: T1, von Hippel-Lindau disease tumor suppressor/Bcl-2-like protein 1; test: Binding affinity to Halo-tagged VHL/HiBiT-tagged BCL-XL (unknown origin) expressed in HEK293T cells assessed as ternary complex formation at up to 100000 nM measured after 6 hrs by NanoBRET assay; assay type: cell-based
Method in brief: (§6)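 NanoBRET in live HEK 293T cells. Cells were transfected with HaloTag-VHL (1 µg), HiBit-BCL-XL or HiBit-BCL-2 (10 ng) and LgBit (10 ng). After 24 h they were seeded at 2×10^4 per well in Opti-MEM with 4% FBS, with or without HaloTag 618 ligand, and held overnight. Serial compound doses were given for 6 h at 37 °C, then Nano-Glo substrate was added and mBRET ratios read. Mean ± s.e.m. of two experiments in triplicate.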
Target sequence in this assay (P40337 whole entry, looked up): as the sequence (P40337 whole entry) above
Target sequence in this assay (Q07817 whole entry, looked up): as the sequence (Q07817 whole entry) above

[10] = molecular target: T2, von Hippel-Lindau disease tumor suppressor/Apoptosis regulator Bcl-2 (Homo sapiens) (UniProt P10415+P40337); test: Binding affinity to Halo-tagged VHL/HiBiT-tagged BCL-2 (unknown origin) expressed in HEK293T cells assessed as ternary complex formation at up to 100000 nM measured after 6 hrs by NanoBRET assay; assay type: cell-based; method in brief: as §6
T2 sequence (P10415 whole entry, looked up): as the sequence (P10415 whole entry, the tested form may be a part) above
T2 sequence (P40337 whole entry, looked up): as the sequence (P40337 whole entry) above

RS4-11 [11] = test: Cytotoxicity against human RS4-11 cells assessed as reduction in cell viability measured after 48 hrs in presence of VHL-032 by MTS assay; assay type: functional, cell-based; settings: RS4-11, 48 h
Method in brief: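 RS4;11 cells were pretreated with 10 µM VHL-032, then exposed to compound for 48 h. Viability was read by MTS; three independent experiments in triplicate.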

[12] = molecular target: T1, von Hippel-Lindau disease tumor suppressor/Bcl-2-like protein 1; test: Protac activity at VHL/BCL-XL in human MOLT-4 assessed as decrease in BCL-XL protein level at up to […] measured after 16 hrs by Western blot analysis; method in brief: as §1
Target sequence in this assay (P40337 whole entry, looked up): as the sequence (P40337 whole entry) above
Target sequence in this assay (Q07817 whole entry, looked up): as the sequence (Q07817 whole entry) above

[13] = molecular target: T1, von Hippel-Lindau disease tumor suppressor/Bcl-2-like protein 1; test: Protac activity at VHL/BCL-XL in human RS4-11 assessed as decrease in BCL-XL protein level at up to […] measured after 16 hrs by Western blot analysis; method in brief: as §1
Target sequence in this assay (P40337 whole entry, looked up): as the sequence (P40337 whole entry) above
Target sequence in this assay (Q07817 whole entry, looked up): as the sequence (Q07817 whole entry) above

[14] = molecular target: T1, von Hippel-Lindau disease tumor suppressor/Bcl-2-like protein 1; test: Binding affinity to VHL/ BCL-XL in human RS4-11 cells assessed as ternary complex formation at up to 300 nM measured after 12 hrs by immunoprecipitation assay; assay type: cell-based
Target sequence in this assay (P40337 whole entry, looked up): as the sequence (P40337 whole entry) above
Target sequence in this assay (Q07817 whole entry, looked up): as the sequence (Q07817 whole entry) above

[15] = molecular target: T1, von Hippel-Lindau disease tumor suppressor/Bcl-2-like protein 1; test: Binding affinity to VHL/ BCL-XL in human RS4-11 cells assessed as ternary complex formation at up to 300 nM measured after 12 hrs in presence of VHL-032 by immunoprecipitation assay; assay type: cell-based
Target sequence in this assay (P40337 whole entry, looked up): as the sequence (P40337 whole entry) above
Target sequence in this assay (Q07817 whole entry, looked up): as the sequence (Q07817 whole entry) above

[16] = molecular target: T2, von Hippel-Lindau disease tumor suppressor/Apoptosis regulator Bcl-2 (Homo sapiens); test: Binding affinity to VHL/BCL-2 in human RS4-11 cells assessed as ternary complex formation at up to 300 nM measured after 12 hrs in presence of VHL-032 by immunoprecipitation assay; assay type: cell-based
[17] = molecular target: T2, von Hippel-Lindau disease tumor suppressor/Apoptosis regulator Bcl-2 (Homo sapiens); test: Binding affinity to VHL/BCL-2 in human RS4-11 cells assessed as ternary complex formation at up to 300 nM measured after 12 hrs by immunoprecipitation assay; assay type: cell-based
[18] = molecular target: T1, von Hippel-Lindau disease tumor suppressor/Bcl-2-like protein 1; test: Protac activity at VHL/BCL-XL in human MOLT-4 cells assessed as induction of BCL-XL degradation measured after 16 hrs by Western blot analysis; assay type: cell-based; method in brief: as §1
Target sequence in this assay (Q07817 whole entry): as above
Target sequence in this assay (P40337 whole entry): as the sequence (P40337 whole entry) above

DC50 [1]: 75.2 nM
DC50 [2]: 127 nM
Ki (Bcl-2-like protein 1): 2.75 nM
Kd [4]: 1.47 nM
Activity [9]: Active
Activity [10]: Active
Compound: Cc1ncsc1-c1ccc([C@H](C)NC(=O)[C@@H]2C[C@@H](O)CN2C(=O)[C@@H](NC(=O)CCCCCCCCC(=O)NC[C@@]2(C)CCC(c3ccc(Cl)cc3)=C(CN3CCN(c4ccc(C(=O)NS(=O)(=O)c5ccc(N[C@H](CCN6CCOCC6)CSc6ccccc6)c(S(=O)(=O)C(F)(F)F)c5)cc4)CC3)C2)C(C)(C)C)cc1
IC50 (Platelet): 9850 nM
IC50 (RS4-11 [3]): 418 nM
IC50 (MOLT-4): 170 nM
Kd [5]: 0.64 nM
Kd [6]: 0.55 nM
Activity [7]: Active
Activity [8]: Active
IC50 (RS4-11 [11]): 1040 nM

Activity [12]: inactive
Activity [13]: inactive
Activity [9]: inactive
Activity [10]: inactive
Activity [14]: Active
Activity [15]: inactive
Activity [16]: inactive
Compound: Cc1ncsc1-c1ccc([C@H](C)NC(=O)[C@@H]2C[C@H](O)CN2C(=O)[C@@H](NC(=O)CCCCCCCCC(=O)NC[C@]2(C)CCC(c3ccc(Cl)cc3)=C(CN3CCN(c4ccc(C(=O)NS(=O)(=O)c5ccc(N[C@H](CCN6CCOCC6)CSc6ccccc6)c(S(=O)(=O)C(F)(F)F)c5)cc4)CC3)C2)C(C)(C)C)cc1
IC50 (RS4-11 [3]): 328 nM
IC50 (MOLT-4): 821 nM

Compound: Cc1ncsc1-c1ccc([C@H](C)NC(=O)[C@@H]2C[C@@H](O)CN2C(=O)[C@@H](NC(=O)CCCCCCC(=O)NCC2(C)CCC(c3ccc(Cl)cc3)=C(CN3CCN(c4ccc(C(=O)NS(=O)(=O)c5ccc(N[C@H](CCN6CCOCC6)CSc6ccccc6)c(S(=O)(=O)C(F)(F)F)c5)cc4)CC3)C2)C(C)(C)C)cc1 (some centres undefined)
IC50 (RS4-11 [3]): 108 nM
IC50 (MOLT-4): 219 nM

Compound: Cc1ncsc1-c1ccc([C@H](C)NC(=O)[C@@H]2C[C@@H](O)CN2C(=O)[C@@H](NC(=O)CCCCCCCCCC(=O)NCC2(C)CCC(c3ccc(Cl)cc3)=C(CN3CCN(c4ccc(C(=O)NS(=O)(=O)c5ccc(N[C@H](CCN6CCOCC6)CSc6ccccc6)c(S(=O)(=O)C(F)(F)F)c5)cc4)CC3)C2)C(C)(C)C)cc1 (some centres undefined)
IC50 (RS4-11 [3]): 29.2 nM
IC50 (MOLT-4): 74.6 nM

Compound: Cc1ncsc1-c1ccc([C@H](C)NC(=O)[C@@H]2C[C@@H](O)CN2C(=O)[C@@H](NC(=O)CCCCCCCCCCCC(=O)NCC2(C)CCC(c3ccc(Cl)cc3)=C(CN3CCN(c4ccc(C(=O)NS(=O)(=O)c5ccc(N[C@H](CCN6CCOCC6)CSc6ccccc6)c(S(=O)(=O)C(F)(F)F)c5)cc4)CC3)C2)C(C)(C)C)cc1 (some centres undefined)
IC50 (RS4-11 [3]): 410 nM
IC50 (MOLT-4): 334 nM

Compound: Cc1ncsc1-c1ccc([C@H](C)NC(=O)[C@@H]2C[C@@H](O)CN2C(=O)[C@@H](NC(=O)CCCCCCCCCCC(=O)NCC2(C)CCC(c3ccc(Cl)cc3)=C(CN3CCN(c4ccc(C(=O)NS(=O)(=O)c5ccc(N[C@H](CCN6CCOCC6)CSc6ccccc6)c(S(=O)(=O)C(F)(F)F)c5)cc4)CC3)C2)C(C)(C)C)cc1 (some centres undefined)
IC50 (RS4-11 [3]): 96.3 nM
IC50 (MOLT-4): 112 nM

Compound: Cc1ncsc1-c1ccc([C@H](C)NC(=O)[C@@H]2C[C@@H](O)CN2C(=O)[C@@H](NC(=O)CCCCCCCC(=O)NCC2(C)CCC(c3ccc(Cl)cc3)=C(CN3CCN(c4ccc(C(=O)NS(=O)(=O)c5ccc(N[C@H](CCN6CCOCC6)CSc6ccccc6)c(S(=O)(=O)C(F)(F)F)c5)cc4)CC3)C2)C(C)(C)C)cc1 (some centres undefined)
IC50 (RS4-11 [3]): 43.7 nM
IC50 (MOLT-4): 125 nM

Activity [14]: Active
Activity [17]: Active
Activity [15]: inactive
Compound: CC1(C)CCC(c2ccc(Cl)cc2)=C(CN2CCN(c3ccc(C(=O)NS(=O)(=O)c4ccc(N[C@H](CCN5CCOCC5)CSc5ccccc5)c(S(=O)(=O)C(F)(F)F)c4)cc3)CC2)C1 [NAVITOCLAX]
IC50 (Platelet): 325 nM

Compound: Cc1ncsc1-c1ccc([C@H](C)NC(=O)[C@@H]2C[C@@H](O)CN2C(=O)[C@@H](NC(=O)CCCCCC(=O)NCC2(C)CCC(c3ccc(Cl)cc3)=C(CN3CCN(c4ccc(C(=O)NS(=O)(=O)c5ccc(N[C@H](CCN6CCOCC6)CSc6ccccc6)c(S(=O)(=O)C(F)(F)F)c5)cc4)CC3)C2)C(C)(C)C)cc1 (some centres undefined)
IC50 (MOLT-4): 307 nM

Compound: Cc1ncsc1-c1ccc([C@H](C)NC(=O)[C@@H]2C[C@@H](O)CN2C(=O)[C@@H](NC(=O)CCCCC(=O)NCC2(C)CCC(c3ccc(Cl)cc3)=C(CN3CCN(c4ccc(C(=O)NS(=O)(=O)c5ccc(N[C@H](CCN6CCOCC6)CSc6ccccc6)c(S(=O)(=O)C(F)(F)F)c5)cc4)CC3)C2)C(C)(C)C)cc1 (some centres undefined)
IC50 (RS4-11 [3]): 304 nM
IC50 (MOLT-4): 340 nM

DC50 [1]: 22.6 nM
DC50 [2]: 31.6 nM
DC50 [18]: 27.2 nM
Activity [9]: Active
Activity [10]: Active
Compound: Cc1ncsc1-c1ccc([C@H](C)NC(=O)[C@@H]2C[C@@H](O)CN2C(=O)[C@@H](NC(=O)CCCCCCCCC(=O)NCC2(C)CCC(c3ccc(Cl)cc3)=C(CN3CCN(c4ccc(C(=O)NS(=O)(=O)c5ccc(N[C@H](CCN6CCOCC6)CSc6ccccc6)c(S(=O)(=O)C(F)(F)F)c5)cc4)CC3)C2)C(C)(C)C)cc1 (some centres undefined)
IC50 (Platelet): 2900 nM
IC50 (RS4-11 [3]): 23.3 nM
IC50 (MOLT-4): 32.1 nM
IC50 (RS4-11 [11]): 481 nM
